Test results: ChEMBL document CHEMBL1147735, “Library design, synthesis, and screening: pyridine dicarbonitriles as potential prion disease therapeutics” (J Med Chem, 2006)

What was measured:
[1] = molecular target: Major prion protein (Homo sapiens) (UniProt P04156); experiment: Binding affinity to truncated human PrPC at 40 uM
Method in brief: (§1)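 SPR at 25 °C, 30 µL/min. Each PrPC form was amine-coupled at 2 µg/mL onto a CM5 dextran chip via NHS/EDC, with ethanolamine block; flow cell 1 served as control. Ligand at 40 µM, 1 min association, 3 min dissociation, with DMSO calibration. Binding expressed as %RU_max, normalised for immobilised RU and molecular weights.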

[2] = molecular target: Major prion protein (Mus musculus) (UniProt P04925); experiment: Binding affinity to mouse PrPC at 40 uM; method in brief: as §1
[3] = molecular target: Major prion protein (Homo sapiens) (UniProt P04156); experiment: Binding affinity to human PrPC at 40 uM; method in brief: as §1

Chain of Major prion protein (Mus musculus) (P04925 whole entry): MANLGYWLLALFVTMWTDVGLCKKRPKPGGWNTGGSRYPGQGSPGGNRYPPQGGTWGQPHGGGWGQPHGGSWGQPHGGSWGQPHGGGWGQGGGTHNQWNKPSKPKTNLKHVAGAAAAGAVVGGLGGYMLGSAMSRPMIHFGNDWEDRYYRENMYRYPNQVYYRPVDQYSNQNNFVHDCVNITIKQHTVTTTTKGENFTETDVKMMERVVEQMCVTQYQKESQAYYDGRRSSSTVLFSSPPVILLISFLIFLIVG

SMILES | RUmax [1] | RUmax [2] | RUmax [3]
N#Cc1c(N)nc(Sc2ccccc2)c(C#N)c1-c1ccccc1 | 0% | 0% | 0%
COC(=O)c1ccc(-c2c(C#N)c(N)nc(Sc3cccc(C(=O)OC)c3)c2C#N)cc1 | 0% | 0% | 0%
N#Cc1c(N)nc(Sc2ccc(O)cc2)c(C#N)c1-c1ccc(O)c(Cl)c1 | 33.4% | 64.6% | 53.4%
CS(=O)(=O)c1ccc(-c2c(C#N)c(N)nc(Sc3ccc(O)cc3)c2C#N)cc1 | 0% | 0% | 0%
N#Cc1c(N)nc(Sc2cccc(Cl)c2)c(C#N)c1-c1ccc(Cl)cc1 | 56.5% | 52.3% | 119%
COc1cccc(-c2c(C#N)c(N)nc(Sc3cccc(Cl)c3)c2C#N)c1 | 6.7% | 0% | 8.6%
COc1cccc(-c2c(C#N)c(N)nc(Sc3ccccc3)c2C#N)c1 | 0% | 0% | 0%
CC(=O)Nc1ccc(Sc2nc(N)c(C#N)c(-c3c(F)cccc3F)c2C#N)cc1 | 20% | 40.1% | 37.3%
COc1ccc(-c2c(C#N)c(N)nc(Sc3cccc(Cl)c3)c2C#N)cc1 | 0% | 0% | 0%
COC(=O)c1ccc(-c2c(C#N)c(N)nc(Sc3ccc(NC(C)=O)cc3)c2C#N)cc1 | 6.4% | 13.3% | 9.4%
COC(=O)c1ccc(Sc2nc(N)c(C#N)c(-c3ccc(O)cc3)c2C#N)cc1 | 0% | 0% | 0%
COC(=O)c1ccc(Sc2nc(N)c(C#N)c(-c3ccccc3)c2C#N)cc1 | 0% | 0% | 0%
CC(=O)c1ccc(-c2c(C#N)c(N)nc(Sc3ccc(O)cc3)c2C#N)cc1 | 0% | 0% | 0%
COc1ccc(-c2c(C#N)c(N)nc(Sc3ccccc3)c2C#N)cc1 | 0% | 0% | 0%
CC(=O)Nc1ccc(Sc2nc(N)c(C#N)c(-c3cc(F)cc(F)c3)c2C#N)cc1 | 0% | 0% | 0%
N#Cc1c(N)nc(Sc2cccc(Cl)c2)c(C#N)c1-c1ccccc1 | 0% | 0% | 0%
N#Cc1c(N)nc(Sc2ccc(O)cc2)c(C#N)c1-c1ccc(O)c(F)c1 | 28% | 53.8% | 44.2%
COC(=O)c1ccc(-c2c(C#N)c(N)nc(Sc3cccc(Cl)c3)c2C#N)cc1 | 0% | 0% | 0%
COC(=O)c1ccc(Sc2nc(N)c(C#N)c(-c3ccc(C(=O)OC)cc3)c2C#N)cc1 | 0% | 0% | 0%
N#Cc1c(N)nc(Sc2ccc(O)cc2)c(C#N)c1-c1cccc(O)c1 | 23.1% | 43.1% | 34%
COC(=O)c1ccc(-c2c(C#N)c(N)nc(Sc3ccc(O)cc3)c2C#N)cc1 | 0% | 0% | 0%
N#Cc1c(N)nc(Sc2cccc(O)c2)c(C#N)c1-c1ccccc1 | 37.6% | 60.6% | 70.3%
N#Cc1c(N)nc(Sc2ccc(Cl)cc2)c(C#N)c1-c1ccccc1 | 11.4% | 0% | 0%
N#Cc1c(N)nc(Sc2ccccc2F)c(C#N)c1-c1cccc(O)c1 | 9.2% | 18.8% | 17.2%
COC(=O)c1cccc(Sc2nc(N)c(C#N)c(-c3ccccc3)c2C#N)c1 | 26.8% | 33.2% | 125%
COC(=O)c1ccc(-c2c(C#N)c(N)nc(Sc3ccc(C(=O)O)cc3)c2C#N)cc1 | 0% | 8.5% | 5.9%
